Laboratory results as given in ChEMBL document CHEMBL1141286, “Benzochromenones from the marine crinoid Comantheria rotula inhibit hypoxia-inducible factor-1 (HIF-1) in cell-based reporter assays and differentially suppress the growth of certain tumor cell lines” (J Nat Prod, 2007).
pIC50: −log10 of the molar value.

Legend:
[1] = tested on: MOLT-4; experiment: Growth inhibition of human MOLT4 cells; type: functional; conditions: for CC50: read-out: Log LC50 (the source's name) (converted); for TGI: read-out: Log TGI (converted)
[2] = tested on: SR; experiment: Growth inhibition of human SR cells; type: functional; conditions: for CC50: read-out: Log LC50 (the source's name) (converted); for TGI: read-out: Log TGI (converted)
[3] = tested on: A549; experiment: Growth inhibition of human A549 cells; type: functional; conditions: for CC50: read-out: Log LC50 (the source's name) (converted); for TGI: read-out: Log TGI (converted)
[4] = tested on: EKVX; experiment: Growth inhibition of human EKVX cells; type: functional; conditions: for CC50: read-out: Log LC50 (the source's name) (converted); for TGI: read-out: Log TGI (converted)
[5] = tested on: HOP-62; experiment: Growth inhibition of human HOP62 cells; type: functional; conditions: for CC50: read-out: Log LC50 (the source's name) (converted); for TGI: read-out: Log TGI (converted)
[6] = tested on: HCT-116; experiment: Growth inhibition of human HCT116 cells; type: functional; conditions: for CC50: read-out: Log LC50 (the source's name) (converted); for TGI: read-out: Log TGI (converted)
[7] = tested on: KM12; experiment: Growth inhibition of human KM12 cells; type: functional; conditions: for CC50: read-out: Log LC50 (the source's name) (converted); for TGI: read-out: Log TGI (converted)
[8] = tested on: SW-620; experiment: Growth inhibition of human SW620 cells; type: functional; conditions: for CC50: read-out: Log LC50 (the source's name) (converted); for TGI: read-out: Log TGI (converted)
[9] = tested on: U-251; experiment: Growth inhibition of human U251 cells; type: functional; conditions: for TGI: read-out: Log TGI (converted)
[10] = tested on: SK-MEL-28; experiment: Growth inhibition of human SK-MEL28 cells; type: functional; conditions: for CC50: read-out: Log LC50 (the source's name) (converted); for TGI: read-out: Log TGI (converted)
[11] = tested on: UACC-62; experiment: Growth inhibition of human UACC62 cells; type: functional; conditions: for TGI: read-out: Log TGI (converted)
[12] = tested on: OVCAR-5; experiment: Growth inhibition of human OVACAR5 cells; type: functional; conditions: for TGI: read-out: Log TGI (converted)
[13] = tested on: SK-OV-3; experiment: Growth inhibition of human SK-OV3 cells; type: functional; conditions: for TGI: read-out: Log TGI (converted)
[14] = tested on: A498; experiment: Growth inhibition of human A498 cells; type: functional; conditions: for TGI: read-out: Log TGI (converted)
[15] = tested on: PC-3; experiment: Growth inhibition of human PC3 cells; type: functional; conditions: for TGI: read-out: Log TGI (converted)
[16] = tested on: MDA-MB-231; experiment: Growth inhibition of human MDA-MB-231 cells; type: functional; conditions: for TGI: read-out: Log TGI (converted)
[17] = tested on: Hs-578T; experiment: Growth inhibition of human HS578T cells; type: functional; conditions: for TGI: read-out: Log TGI (converted)
[18] = tested on: MDA-MB-435; experiment: Growth inhibition of human MDA-MB-435 cells; type: functional; conditions: for TGI: read-out: Log TGI (converted)
[19] = tested on: BT-549; experiment: Growth inhibition of human BT549 cells; type: functional; conditions: for TGI: read-out: Log TGI (converted)
[20] = tested on: HL-60; experiment: Growth inhibition of human HL60 cells; type: functional; conditions: for TGI: read-out: Log TGI (converted)
[21] = Inhibition of 1,10-phenanthroline-induced HIF1 activation in T47D cells by TK-luciferase assay; type: cell-based; conditions: Homo sapiens
Outline: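 HIF-1 reporter (pHRE-TK-Luc) assays in transfected PC-3 or T47D cells; HIF-1 induced by hypoxia or by the hypoxia mimetic 1,10-phenanthroline (10 μM); compounds at half-log concentrations; luciferase activity measured; IC50 from experiments in triplicate.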

[22] = DPPH radical scavenging activity relative to Trolox; type: functional; parameters: concentration or dose not given beside the values
Outline: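 Compounds were made up as DMSO stocks and diluted in isopropanol to a final 10 μM. Each was mixed with DPPH in isopropanol at 10 μM or 30 μM DPPH, and absorbance was read at 515 nm. Scavenging was calculated as [1 − OD515(compound)/OD515(control)] × 100, then expressed as a percentage of Trolox activity. One experiment was run in triplicate.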

[23] = tested on: HOP-92; experiment: Growth inhibition of human HOP92 cells; type: functional

## CCCc1cc(=O)c2c(OC)c3c(OC)cc(OC)cc3cc2o1
[1]
  GI50: > 100 µM
  CC50: > 100 µM
  TGI: 30.2 µM
[2]
  GI50: 39.8 µM
  CC50: > 100 µM
  TGI: > 100 µM
[3]
  GI50: 58.9 µM
  CC50: > 100 µM
  TGI: > 100 µM
[4]
  GI50: 100 µM
  CC50: > 100 µM
  TGI: > 100 µM
[5]
  GI50: 57.5 µM
  CC50: > 100 µM
  TGI: > 100 µM
[6]
  GI50: 42.7 µM
  CC50: 34.7 µM
  TGI: > 100 µM
[7]
  GI50: 87.1 µM
  CC50: > 100 µM
  TGI: > 100 µM
[8]
  GI50: > 100 µM
  CC50: > 100 µM
  TGI: > 100 µM
[9]
  GI50: > 100 µM
  LC50: > 100 µM
  TGI: > 100 µM
[10]
  GI50: > 100 µM
  CC50: > 100 µM
  TGI: > 100 µM
[11]
  GI50: > 100 µM
  LC50 (lethal concentration, 50% cell kill): > 100 µM
  TGI: > 100 µM
[12]
  GI50: > 100 µM
  LC50: > 100 µM
  TGI: > 100 µM
[13]
  GI50: > 100 µM
  LC50: > 100 µM
  TGI: > 100 µM
[14]
  GI50: 3.47 µM
  LC50: > 100 µM
  TGI: > 100 µM
[15]
  GI50: 51.3 µM
  LC50: > 100 µM
  TGI: > 100 µM
[16]
  GI50: 25.7 µM
  LC50: > 100 µM
  TGI: > 100 µM
[17]
  GI50: 33.1 µM
  LC50: > 100 µM
  TGI: > 100 µM
[18]
  GI50: 97.7 µM
  LC50: > 100 µM
  TGI: > 100 µM
[19]
  GI50: 66.1 µM
  LC50: > 100 µM
  TGI: > 100 µM
[20]
  GI50: 42.7 µM
  LC50: > 100 µM
  TGI: > 100 µM
[21]
  pIC50: 5.70

## COc1cc(O)cc2cc3oc(C)cc(=O)c3c(OC)c12 [COMANTHERIN]
[22]
  Activity: 40%
[1]
  GI50: > 100 µM
  CC50: > 100 µM
  TGI: > 100 µM
[2]
  GI50: 97.7 µM
  CC50: > 100 µM
  TGI: > 100 µM
[3]
  GI50: > 100 µM
  CC50: > 100 µM
  TGI: > 100 µM
[4]
  GI50: > 100 µM
  CC50: > 100 µM
  TGI: > 100 µM
[5]
  GI50: > 100 µM
  CC50: > 100 µM
  TGI: > 100 µM
[6]
  GI50: > 100 µM
  CC50: > 100 µM
  TGI: > 100 µM
[7]
  GI50: > 100 µM
  CC50: > 100 µM
  TGI: > 100 µM
[8]
  GI50: > 100 µM
  CC50: > 100 µM
  TGI: > 100 µM
[9]
  GI50: 100 µM
  LC50: > 100 µM
  TGI: > 100 µM
[10]
  GI50: > 100 µM
  CC50: > 100 µM
  TGI: > 100 µM
[11]
  GI50: > 100 µM
  LC50 (lethal concentration, 50% cell kill): > 100 µM
  TGI: > 100 µM
[12]
  GI50: > 100 µM
  LC50: > 100 µM
  TGI: > 100 µM
[13]
  GI50: > 100 µM
  LC50: > 100 µM
  TGI: > 100 µM
[14]
  GI50: > 100 µM
  LC50: > 100 µM
  TGI: > 100 µM
[15]
  GI50: 85.1 µM
  LC50: > 100 µM
  TGI: > 100 µM
[16]
  GI50: > 100 µM
  LC50: > 100 µM
  TGI: > 100 µM
[17]
  GI50: 21.9 µM
  LC50: > 100 µM
  TGI: > 100 µM
[18]
  GI50: > 100 µM
  LC50: > 100 µM
  TGI: > 100 µM
[19]
  GI50: 74.1 µM
  LC50: > 100 µM
  TGI: > 100 µM
[20]
  GI50: > 100 µM
  LC50: > 100 µM
  TGI: > 100 µM
[21]
  pIC50: 5.57

## COc1cc(O)cc2cc3oc(C)cc(=O)c3c(O)c12
[22]
  Activity: 40%
[1]
  GI50: 17.8 µM
  CC50: > 100 µM
  TGI: 51.3 µM
[2]
  GI50: 15.1 µM
  CC50: > 100 µM
  TGI: 41.7 µM
[3]
  GI50: 29.5 µM
  CC50: > 100 µM
  TGI: > 100 µM
[4]
  GI50: 37.2 µM
  CC50: > 100 µM
  TGI: > 100 µM
[23]
  GI50: 30.9 µM
[23]; read-out: Log LC50 (the source's name) (converted)
  CC50: > 100 µM
[23]; read-out: Log TGI (converted)
  TGI: > 100 µM
[6]
  GI50: 14.5 µM
  CC50: 63.1 µM
  TGI: 30.2 µM
[7]
  GI50: 18.6 µM
  CC50: 85.1 µM
  TGI: 39.8 µM
[8]
  GI50: 0.295 µM
  CC50: > 100 µM
  TGI: 17 µM
[9]
  GI50: 33.1 µM
  LC50: > 100 µM
  TGI: > 100 µM
[10]
  GI50: 24 µM
  CC50: > 100 µM
  TGI: 63.1 µM
[11]
  GI50: 29.5 µM
  LC50 (lethal concentration, 50% cell kill): > 100 µM
  TGI: > 100 µM
[12]
  GI50: 46.8 µM
  LC50: > 100 µM
  TGI: > 100 µM
[13]
  GI50: 31.6 µM
  LC50: > 100 µM
  TGI: > 100 µM
[14]
  GI50: 0.617 µM
  LC50: > 100 µM
  TGI: 11.7 µM
[15]
  GI50: 32.4 µM
  LC50: > 100 µM
  TGI: > 100 µM
[16]
  GI50: 17.8 µM
  LC50: > 100 µM
  TGI: > 100 µM
[17]
  GI50: 0.589 µM
  LC50: > 100 µM
[18]
  GI50: 27.5 µM
  LC50: > 100 µM
  TGI: > 100 µM
[19]
  GI50: 20.4 µM
  LC50: > 100 µM
  TGI: > 100 µM
[20]
  GI50: 20.9 µM
  LC50: 83.2 µM
  TGI: 41.7 µM
[21]
  pIC50: 6.05
